Laboratory results reported in ChEMBL document CHEMBL3351552, “Structure-activity profiles of novel 6-substituted pyrrolo[2,3-d]pyrimidine thienoyl antifolates with modified amino acids for cellular uptake by folate receptors α and β and the proton-coupled folate transporter” (J Med Chem, 2014).
The source made the active and inactive calls. The rule behind the calls is not given here.

Assays:
[1] = target: Folate receptor alpha (Homo sapiens) (UniProt P15328); assay: Inhibition of [3H]folic acid binding to FRalpha (unknown origin) expressed in Chinese hamster RT16 cells; type: cell-based
In short: (§1)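 RT16 (FRα) or D4 (FRβ) CHO cells (~5 × 10^6) were stripped of bound folate with pH 3.5 acetate/saline, then washed in ice-cold HEPES-buffered saline pH 7.4. Cells were incubated 15 min at 0 °C with 50 nM [3H]folic acid (0.5 Ci/mmol) plus 0–1000 nM unlabeled competitor. Cells were rinsed cold, NaOH-solubilized, and counts normalized to protein. […] Mean ± SE, n=3.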

[2] = system: KB; assay: Cytotoxicity against human KB cells assessed as cell growth inhibition incubated up to 96 hrs in presence of 200 nM folic acid by Celltiter-blue cell viability assay; type: functional, cell-based
In short: (§2)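 Cells plated at ~2500–5000/well in folate-free RPMI with 10% dialyzed FBS, antibiotics, 2 nM LCV and 2 mM L-glutamine, exposed to a range of drug concentrations. RT16 were pre-cultured 3 days in folate-free RPMI. FR dependence was tested in parallel wells containing 200 nM folic acid. Incubation up to 96 h, CellTiter-Blue fluorescence read-out. IC50 taken versus untreated cells.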

[3] = system: R2; assay: Cytotoxicity against Chinese hamster R2 cells assessed as cell growth inhibition incubated up to 96 hrs by Celltiter-blue cell viability assay; type: cell-based; conditions: Cricetulus griseus, R2, 96 h
[4] = target: Folate receptor beta (Homo sapiens) (UniProt P14207); assay: Inhibition of [3H]folic acid binding to FRbeta (unknown origin) expressed in Chinese hamster D4 cells; type: cell-based; in short: as §1
[5] = system: R2; assay: Cytotoxicity against Chinese hamster R2 cells expressing empty vector assessed as cell growth inhibition incubated up to 96 hrs by Celltiter-blue cell viability assay; type: cell-based, Cricetulus griseus; conditions: R2, 96 h
[6] = system: KB; assay: Cytotoxicity against human KB cells assessed as cell growth inhibition incubated up to 96 hrs by Celltiter-blue cell viability assay; type: functional, cell-based; in short: as §2
[7] = target: T1, Proton-coupled folate transporter (Homo sapiens) (UniProt Q96NT5); assay: Inhibition of PCFT (unknown origin) expressed in Chinese hamster R2/PCFT4 cells assessed as reduction in PCFT-mediated [3H]MTX transport at 1 uM at pH 5.5 and 37 degC incubated for 5 mins; type: cell-based
T1 sequence (whole entry): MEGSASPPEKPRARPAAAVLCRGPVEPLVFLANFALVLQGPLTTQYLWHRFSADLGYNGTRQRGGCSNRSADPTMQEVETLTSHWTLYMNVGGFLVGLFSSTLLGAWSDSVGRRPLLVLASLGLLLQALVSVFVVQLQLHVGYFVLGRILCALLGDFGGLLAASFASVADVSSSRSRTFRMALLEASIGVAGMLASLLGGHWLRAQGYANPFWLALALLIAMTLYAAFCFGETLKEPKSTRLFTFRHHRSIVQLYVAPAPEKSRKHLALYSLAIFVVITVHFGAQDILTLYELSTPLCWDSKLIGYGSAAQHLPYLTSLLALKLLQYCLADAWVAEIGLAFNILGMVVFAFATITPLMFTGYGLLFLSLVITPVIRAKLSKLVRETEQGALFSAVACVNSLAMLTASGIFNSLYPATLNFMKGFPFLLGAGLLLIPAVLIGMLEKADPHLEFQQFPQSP
In short: (§3)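 Uptake was quenched with ice-cold DPBS, cells washed and solubilized in 0.5 N NaOH. Radioactivity was expressed per mg protein and normalized to untreated controls. Mean ± SE of three experiments.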

[8] = target: T2, Proton-coupled folate transporter (Homo sapiens, UniProt Q96NT5); assay: Inhibition of PCFT (unknown origin) expressed in Chinese hamster R2/PCFT4 cells assessed as reduction in PCFT-mediated [3H]MTX transport at pH 5.5 and 37 degC incubated for 5 mins; type: cell-based
T2 sequence (Q96NT5 whole entry): T1 sequence (whole entry)

[9] = target: T1, Proton-coupled folate transporter (Homo sapiens); assay: Inhibition of PCFT (unknown origin) expressed in Chinese hamster R2/PCFT4 cells assessed as reduction in PCFT-mediated [3H]MTX transport at 10 uM at pH 6.8 and 37 degC incubated for 5 mins; type: cell-based; in short: as §3
[10] = target: T1, Proton-coupled folate transporter (Homo sapiens); assay: Inhibition of PCFT (unknown origin) expressed in Chinese hamster R2/PCFT4 cells assessed as reduction in PCFT-mediated [3H]MTX transport at 10 uM at pH 5.5 and 37 degC incubated for 5 mins; type: cell-based; in short: as §3
[11] = system: KB; assay: Cytotoxicity against human KB cells assessed as cell growth inhibition incubated up to 96 hrs in presence of 320 uM AICA by Celltiter-blue cell viability assay; type: functional, cell-based
In short: (§4)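 KB cells grown in complete folate-free RPMI 1640 with 2 nM LCV over a range of drug concentrations, with added thymidine (10 μM), adenosine (60 μM) or AICA (320 μM) as protecting agents. After up to 96 h, density measured by CellTiter-Blue fluorescence and normalized to drug-free cells. Experiments run in triplicate.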

[12] = system: KB; assay: Cytotoxicity against human KB cells assessed as cell growth inhibition incubated up to 96 hrs in presence of 10 uM thymidine by Celltiter-blue cell viability assay; type: functional, cell-based; in short: as §4
[13] = system: KB; assay: Cytotoxicity against human KB cells assessed as cell growth inhibition incubated up to 96 hrs in presence of 60 uM adenosine by Celltiter-blue cell viability assay; type: functional, cell-based; in short: as §4
[14] = target: T1, Proton-coupled folate transporter (Homo sapiens); assay: Inhibition of PCFT (unknown origin) expressed in Chinese hamster R2/PCFT4 cells assessed as reduction in PCFT-mediated [3H]MTX transport at 1 uM at pH 6.8 and 37 degC incubated for 5 mins; type: cell-based; in short: as §3

Chain of Folate receptor alpha (Homo sapiens) (P15328 25-234 limits assumed): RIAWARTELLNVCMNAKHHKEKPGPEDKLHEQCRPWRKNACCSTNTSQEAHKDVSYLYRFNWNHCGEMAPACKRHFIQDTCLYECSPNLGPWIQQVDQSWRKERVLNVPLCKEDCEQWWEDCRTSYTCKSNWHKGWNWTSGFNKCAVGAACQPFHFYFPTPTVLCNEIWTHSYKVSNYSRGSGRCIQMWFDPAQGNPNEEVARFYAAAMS
Chain of Folate receptor beta (Homo sapiens) (P14207 17-230 limits assumed): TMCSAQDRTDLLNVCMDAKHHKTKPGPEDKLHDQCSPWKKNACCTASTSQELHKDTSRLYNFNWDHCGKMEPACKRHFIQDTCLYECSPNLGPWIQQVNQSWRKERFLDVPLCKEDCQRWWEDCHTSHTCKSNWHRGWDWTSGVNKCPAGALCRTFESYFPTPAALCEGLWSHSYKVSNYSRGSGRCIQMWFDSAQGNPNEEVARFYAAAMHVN

Structure (SMILES) | inhibition [1] | IC50 [2] [nM] | IC50 [3] [nM] | inhibition [4] | IC50 [5] [nM] | IC50 [6] [nM] | inhibition [7] [%] | Ki [8] [nM] | inhibition [9] [%] | inhibition [10] [%] | growth inhibition (GI) [11] | growth inhibition (GI) [12] | growth inhibition (GI) [13] | inhibition [14] [%]
Nc1nc2[nH]c(CCCc3ccc(C(=O)NCCCC(=O)O)s3)cc2c(=O)[nH]1 | Active | > 1000 | > 1000 | Active | > 1000 | > 1000 |  |  |  |  |  |  |  | 
CCC[C@H](NC(=O)c1ccc(CCCc2cc3c(=O)[nH]c(N)nc3[nH]2)s1)C(=O)O | Active | > 1000 | > 1000 | Active | > 1000 | > 1000 | 25 | 2900 | 30 | 70 |  |  |  | 
Nc1nc(=O)c2nc(CNc3ccc(C(=O)N[C@@H](CCC(=O)O)C(=O)O)cc3)cnc2[nH]1 | Active |  |  | Active |  |  |  |  |  |  |  |  |  | 
Nc1nc2[nH]c(CCCc3ccc(C(=O)N[C@@H](CC(=O)O)C(=O)O)s3)cc2c(=O)[nH]1 | Active | > 1000 | > 1000 | Active | > 1000 | > 1000 |  |  |  |  |  |  |  | 
Nc1nc2[nH]c(CCCc3ccc(C(=O)N[C@@H](CCCC(=O)O)C(=O)O)s3)cc2c(=O)[nH]1 | Active | > 1000 | > 1000 | Active | > 1000 | 9 | 10 | 1600 | 30 | 75 | inactive | Active | inactive | 
CN(Cc1cnc2nc(N)nc(N)c2n1)c1ccc(C(=O)N[C@@H](CCC(=O)O)C(=O)O)cc1 [METHOTREXATE] | inactive |  |  | inactive | > 1000 |  |  |  |  |  |  |  |  | 
Nc1nc2[nH]c(CCCc3ccc(C(=O)O)s3)cc2c(=O)[nH]1 | Active | > 1000 | > 1000 | Active | > 1000 | > 1000 |  |  |  |  |  |  |  | 
Nc1nc2[nH]c(CCCc3ccc(C(=O)N[C@@H](CCC(=O)O)C(=O)O)s3)cc2c(=O)[nH]1 | Active | > 1000 |  | Active |  |  | 80 |  | 70 | 95 | inactive | Active | inactive | 20
